≈ marks a conversion by molar mass, not a printed value.
How the values were obtained:
Type in all cases: functional
[1] = tested on: Aspergillus flavus; experiment: Fungicidal activity against Aspergillus flavus MTCC 1884 measured after 2 days by broth dilution method
Outline: (§1)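 MBC/MFC is found by further steps carried out once the MIC has been determined.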

[2] = tested on: Aspergillus niger; experiment: Antifungal activity against Aspergillus niger MTCC 1881 at 200 ug/mL incubated at 4 degC for 24 hrs followed by subsequent incubation at 37.5 degC for 3 days by poisoned food method; conditions: read-out: DIZ
[3] = tested on: Proteus vulgaris; experiment: Antibacterial activity against Proteus vulgaris […] measured after 24 hrs by broth dilution method
Outline: (§2)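 MIC is the lowest concentration that arrests growth of the organism.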

[4] = tested on: Staphylococcus aureus; experiment: Bactericidal activity against Staphylococcus aureus ATCC 19433 measured after 24 hrs by broth dilution method; outline: as §1
[5] = tested on: Staphylococcus aureus; experiment: Antibacterial activity against Staphylococcus aureus ATCC 19433 measured after 24 hrs by broth dilution method; outline: as §2
[6] = tested on: Bacillus spizizenii; experiment: Bactericidal activity against Bacillus subtilis ATCC 6633 measured after 24 hrs by broth dilution method; outline: as §1
[7] = tested on: Escherichia coli; experiment: Antibacterial activity against Escherichia coli ATCC 8739 at 200 ug/mL measured after 24 hrs by filter paper disc method; conditions: ATCC 8739, 24 h, read-out: DIZ
[8] = tested on: Staphylococcus aureus; experiment: Antibacterial activity against Staphylococcus aureus ATCC 19433 at 200 ug/mL measured after 24 hrs by filter paper disc method; conditions: ATCC 19433, 24 h, read-out: DIZ
[9] = tested on: Proteus vulgaris; experiment: Antibacterial activity against Proteus vulgaris […] at 200 ug/mL measured after 24 hrs by filter paper disc method; conditions: read-out: DIZ
[10] = tested on: Aspergillus flavus; experiment: Antifungal activity against Aspergillus flavus MTCC 1884 measured after 2 days by broth dilution method; outline: as §2
[11] = tested on: Aspergillus niger; experiment: Fungicidal activity against Aspergillus niger MTCC 1881 measured after 2 days by broth dilution method; outline: as §1
[12] = tested on: Bacillus spizizenii; experiment: Antibacterial activity against Bacillus subtilis ATCC 6633 at 200 ug/mL measured after 24 hrs by filter paper disc method; conditions: ATCC 6633, 24 h, read-out: DIZ
[13] = tested on: Aspergillus niger; experiment: Antifungal activity against Aspergillus niger MTCC 1881 measured after 2 days by broth dilution method; outline: as §2
[14] = tested on: Proteus vulgaris; experiment: Bactericidal activity against Proteus vulgaris […] measured after 24 hrs by broth dilution method; outline: as §1
[15] = tested on: Escherichia coli; experiment: Bactericidal activity against Escherichia coli ATCC 8739 measured after 24 hrs by broth dilution method; outline: as §1
[16] = tested on: Escherichia coli; experiment: Antibacterial activity against Escherichia coli ATCC 8739 measured after 24 hrs by broth dilution method; outline: as §2
[17] = tested on: Aspergillus flavus; experiment: Antifungal activity against Aspergillus flavus MTCC 1884 at 200 ug/mL incubated at 4 degC for 24 hrs followed by subsequent incubation at 37.5 degC for 3 days by poisoned food method; conditions: read-out: DIZ
[18] = tested on: Bacillus spizizenii; experiment: Antibacterial activity against Bacillus subtilis ATCC 6633 measured after 24 hrs by broth dilution method; outline: as §2
[19] = tested on: Aspergillus flavus; experiment: Ratio of MFC to MIC for Aspergillus flavus MTCC 1884
[20] = tested on: Escherichia coli; experiment: Ratio of MBC to MIC for Escherichia coli ATCC 8739
[21] = tested on: Proteus vulgaris; experiment: Ratio of MBC to MIC for Proteus vulgaris […]
[22] = tested on: Staphylococcus aureus; experiment: Ratio of MBC to MIC for Staphylococcus aureus ATCC 19433
[23] = tested on: Bacillus spizizenii; experiment: Ratio of MBC to MIC for Bacillus subtilis ATCC 6633
[24] = tested on: Aspergillus niger; experiment: Ratio of MFC to MIC for Aspergillus niger MTCC 1881

Structure (SMILES)	MFC [1] [µg]	zone of inhibition at 200 µg/mL [2] [mm]	MIC [3] [µg]	MBC [4] [µg]	MIC [5] [µg]	MBC [6] [µg]	zone of inhibition at 200 µg/mL [7] [mm]	zone of inhibition at 200 µg/mL [8] [mm]	zone of inhibition at 200 µg/mL [9] [mm]	MIC [10] [µg/mL]	MFC [11] [µg]	zone of inhibition at 200 µg/mL [12] [mm]	MIC [13] [µg]	MBC [14] [µg]	MBC [15] [µg]	MIC [16] [µg]	zone of inhibition at 200 µg/mL [17] [mm]	MIC [18] [µg/mL]	Ratio [19]	Ratio [20]	further results
Cc1ccc(-c2ccc(-c3nc(C)sc3C)cc2)cc1	100	19.7	50	>200	100	100	24.2	23.1	19.5	25 (≈ 89.5 µM)	>200	21.1	25	100	100	12.5	21.3	–	–	–	–
COc1ccc(-c2ccc(-c3nc(C)sc3C)cc2)cc1	50	23.4	25	>200	50	100	27.1	25.5	21.6	25 (≈ 84.6 µM)	100	22.1	12.5	100	25	12.5	24.9	6.25 (≈ 21.2 µM)	2	2	–
COc1cccc(-c2ccc(-c3nc(C)sc3C)cc2)c1	–	6.32	–	–	–	–	19.2	17.5	18.8	–	–	15.2	–	–	–	–	9.11	–	–	–	–
COc1ccc(-c2ccc(-c3nc(C)sc3C)cc2)cc1OC	200	22.5	25	50	25	100	25.6	24.1	20.9	–	100	22	25	100	200	50	24.2	12.5 (≈ 38.4 µM)	–	–	Ratio [21]: 2; Ratio [22]: 2
Cc1nc(-c2ccc(-c3ccc(C(F)(F)F)cc3)cc2)c(C)s1	–	–	–	–	–	–	8.7	7.86	6.91	–	–	5.37	–	–	–	–	–	–	–	–	–
Cc1nc(-c2ccc(-c3ccc(I)cc3)cc2)c(C)s1	–	8	–	–	–	–	16.2	14.8	15.1	–	–	12.1	–	–	–	–	9.57	–	–	–	–
Cc1nc(-c2ccc(-c3cccc(C=O)c3)cc2)c(C)s1	–	3.92	–	–	–	–	9.56	8.02	7.39	–	–	6.65	–	–	–	–	6.29	–	–	–	–
Cc1nc(-c2ccc(-c3ccc(CO)cc3)cc2)c(C)s1	100	14.5	100	>200	12.5	100	23.8	21.6	17.6	25 (≈ 84.6 µM)	200	20	25	>200	100	25	17.1	–	>2	>2	Ratio [23]: >2; Ratio [24]: >2; Ratio [21]: >2; Ratio [22]: >2
Cc1nc(-c2ccc(-c3ccc(F)c(C)c3)cc2)c(C)s1	–	–	–	–	–	–	18.1	16.4	15.2	–	–	14.6	–	–	–	–	5.63	–	–	–	–
Cc1cc(C)c(-c2ccc(-c3nc(C)sc3C)cc2)c(C)c1	25	25.2	12.5	100	25	50	28	26.1	22.1	12.5 (≈ 40.7 µM)	100	24.6	6.25	50	12.5	6.25	27.8	6.25 (≈ 20.3 µM)	2	2	–
Cc1nc(-c2ccc(-c3ccc(O)cc3)cc2)c(C)s1	100	13.6	50	100	25	200	21.1	19.2	20	25 (≈ 88.8 µM)	200	17.7	50	200	>200	25	15.3	–	>2	>2	Ratio [23]: >2; Ratio [24]: >2; Ratio [21]: >2; Ratio [22]: >2
O=C(O)c1cn(C2CC2)c2cc(N3CCNCC3)c(F)cc2c1=O [CIPROFLOXACIN]	–	–	–	–	6.25	–	29.8	27	23.2	–	–	25.5	–	–	–	6.25	–	6.25 (≈ 18.9 µM)	–	–	–
CC(=O)N1CCN(c2ccc(OCC3COC(Cn4ccnc4)(c4ccc(Cl)cc4Cl)O3)cc2)CC1 (stereo not given) [KETOCONAZOLE]	–	25.4	–	–	–	–	–	–	–	12.5 (≈ 23.5 µM)	–	–	6.25	–	–	–	28.4	–	–	–	–
